{
  "source": "ChEMBL document CHEMBL2040711",
  "about": "“Synthesis, characterization and antimicrobial studies of some new quinoline incorporated benzimidazole derivatives” (2012)",
  "type_in_all_cases": "functional",
  "conditions_in_all_cases": "read-out: DIZ",
  "key": {"Penicillium sp. [1]": {"test_system": "Penicillium sp.", "assay": "Antifungal activity against Penicillium sp. at 12.5 ug/ml after 72 hrs by well plate method"}, "Xanthomonas sp. [2]": {"test_system": "Xanthomonas sp.", "assay": "Antibacterial activity against Xanthomonas sp. at 6.25 ug/ml after 24 to 48 hrs by well plate diffusion method", "procedure,_shortened": "(§1)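 Agar well diffusion: 15-20 mL agar per dish, plates dried 1 h at 37 ± 2 °C in laminar flow, then seeded. Wells cut with an agar punch, each loaded with compound dissolved in DMSO (6.25 or 12.5 μg/mL). DMSO solvent control, ciprofloxacin standard. Plates in triplicate, incubated 37 ± 2 °C for 24–48 h. Inhibition zone diameter read in mm, with SD.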"}, "Aspergillus flavus [3]": {"test_system": "Aspergillus flavus", "assay": "Antifungal activity against Aspergillus flavus at 12.5 ug/ml after 72 hrs by well plate method"}, "Staphylococcus aureus [4]": {"test_system": "Staphylococcus aureus", "assay": "Antibacterial activity against Staphylococcus aureus at 12.5 ug/ml after 24 to 48 hrs by well plate diffusion method", "procedure,_shortened": "as §1"}, "Salmonella sp. [5]": {"test_system": "Salmonella sp.", "assay": "Antibacterial activity against Salmonella sp. at 12.5 ug/ml after 24 to 48 hrs by well plate diffusion method", "procedure,_shortened": "as §1"}, "Aspergillus niger [6]": {"test_system": "Aspergillus niger", "assay": "Antifungal activity against Aspergillus niger at 12.5 ug/ml after 72 hrs by well plate method"}, "Staphylococcus aureus [7]": {"test_system": "Staphylococcus aureus", "assay": "Antibacterial activity against Staphylococcus aureus at 6.25 ug/ml after 24 to 48 hrs by well plate diffusion method", "procedure,_shortened": "as §1"}, "Aspergillus terreus [8]": {"test_system": "Aspergillus terreus", "assay": "Antifungal activity against Aspergillus terreus at 6.25 ug/ml after 72 hrs by well plate method", "procedure,_shortened": "(§2)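 Sabouraud agar: peptone 10 g, glucose 40 g, agar 20 g per litre water, pH 5.7. Spore suspension made from a loopful of fungus in 3 mL normal saline and lawned on 20 mL agar per dish. Excess decanted, plates dried 1 h at 37 °C. Wells punched and loaded with compound in DMSO (6.25 or 12.5 μg/mL). DMSO control. Triplicate plates held at 25 °C for 72 h. Inhibition zone diameter measured. A. terreus strain NCIM 1325.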"}, "Aspergillus flavus [9]": {"test_system": "Aspergillus flavus", "assay": "Antifungal activity against Aspergillus flavus at 6.25 ug/ml after 72 hrs by well plate method"}, "Xanthomonas sp. [10]": {"test_system": "Xanthomonas sp.", "assay": "Antibacterial activity against Xanthomonas sp. at 12.5 ug/ml after 24 to 48 hrs by well plate diffusion method", "procedure,_shortened": "as §1"}, "Aspergillus terreus [11]": {"test_system": "Aspergillus terreus", "assay": "Antifungal activity against Aspergillus terreus at 12.5 ug/ml after 72 hrs by well plate method", "procedure,_shortened": "as §2"}, "Salmonella sp. [12]": {"test_system": "Salmonella sp.", "assay": "Antibacterial activity against Salmonella sp. at 6.25 ug/ml after 24 to 48 hrs by well plate diffusion method", "procedure,_shortened": "as §1"}, "Escherichia coli [13]": {"test_system": "Escherichia coli", "assay": "Antibacterial activity against Escherichia coli at 6.25 ug/ml after 24 to 48 hrs by well plate diffusion method", "procedure,_shortened": "as §1"}, "Aspergillus niger [14]": {"test_system": "Aspergillus niger", "assay": "Antifungal activity against Aspergillus niger at 6.25 ug/ml after 72 hrs by well plate method"}, "Penicillium sp. [15]": {"test_system": "Penicillium sp.", "assay": "Antifungal activity against Penicillium sp. at 6.25 ug/ml after 72 hrs by well plate method"}, "Escherichia coli [16]": {"test_system": "Escherichia coli", "assay": "Antibacterial activity against Escherichia coli at 12.5 ug/ml after 24 to 48 hrs by well plate diffusion method", "procedure,_shortened": "as §1"}},
  "data": [
    {"smiles": "Fc1ccc(-c2cc(-c3nc4cc(Cl)c(Cl)cc4[nH]3)c3cc(Cl)ccc3n2)cc1", "values": [
      {"measurement": "zone of inhibition at 12.5 µg/mL", "setting": "Penicillium sp. [1]", "value": 19, "unit": "mm"},
      {"measurement": "zone of inhibition at 6.25 µg/mL", "setting": "Xanthomonas sp. [2]", "value": 14, "unit": "mm"},
      {"measurement": "zone of inhibition at 12.5 µg/mL", "setting": "Aspergillus flavus [3]", "value": 13, "unit": "mm"},
      {"measurement": "zone of inhibition at 12.5 µg/mL", "setting": "Staphylococcus aureus [4]", "value": 12, "unit": "mm"},
      {"measurement": "zone of inhibition at 12.5 µg/mL", "setting": "Salmonella sp. [5]", "value": 28, "unit": "mm"},
      {"measurement": "zone of inhibition at 12.5 µg/mL", "setting": "Aspergillus niger [6]", "value": 12, "unit": "mm"},
      {"measurement": "zone of inhibition at 6.25 µg/mL", "setting": "Staphylococcus aureus [7]", "value": 10, "unit": "mm"},
      {"measurement": "zone of inhibition at 6.25 µg/mL", "setting": "Aspergillus terreus [8]", "value": 9, "unit": "mm"},
      {"measurement": "zone of inhibition at 6.25 µg/mL", "setting": "Aspergillus flavus [9]", "value": 13, "unit": "mm"},
      {"measurement": "zone of inhibition at 12.5 µg/mL", "setting": "Xanthomonas sp. [10]", "value": 16, "unit": "mm"},
      {"measurement": "zone of inhibition at 12.5 µg/mL", "setting": "Aspergillus terreus [11]", "value": 10, "unit": "mm"},
      {"measurement": "zone of inhibition at 6.25 µg/mL", "setting": "Salmonella sp. [12]", "value": 20, "unit": "mm"},
      {"measurement": "zone of inhibition at 6.25 µg/mL", "setting": "Escherichia coli [13]", "value": 12, "unit": "mm"},
      {"measurement": "zone of inhibition at 6.25 µg/mL", "setting": "Aspergillus niger [14]", "value": 12, "unit": "mm"},
      {"measurement": "zone of inhibition at 6.25 µg/mL", "setting": "Penicillium sp. [15]", "value": 12, "unit": "mm"},
      {"measurement": "zone of inhibition at 12.5 µg/mL", "setting": "Escherichia coli [16]", "value": 17, "unit": "mm"}
    ]},
    {"smiles": "Fc1ccc(-c2cc(-c3nc4cc(Cl)c(Cl)cc4[nH]3)c3ccccc3n2)cc1", "values": [
      {"measurement": "zone of inhibition at 12.5 µg/mL", "setting": "Penicillium sp. [1]", "value": 12, "unit": "mm"},
      {"measurement": "zone of inhibition at 6.25 µg/mL", "setting": "Xanthomonas sp. [2]", "value": 20, "unit": "mm"},
      {"measurement": "zone of inhibition at 12.5 µg/mL", "setting": "Aspergillus flavus [3]", "value": 10, "unit": "mm"},
      {"measurement": "zone of inhibition at 12.5 µg/mL", "setting": "Staphylococcus aureus [4]", "value": 16, "unit": "mm"},
      {"measurement": "zone of inhibition at 12.5 µg/mL", "setting": "Salmonella sp. [5]", "value": 12, "unit": "mm"},
      {"measurement": "zone of inhibition at 12.5 µg/mL", "setting": "Aspergillus niger [6]", "value": 12, "unit": "mm"},
      {"measurement": "zone of inhibition at 6.25 µg/mL", "setting": "Staphylococcus aureus [7]", "value": 12, "unit": "mm"},
      {"measurement": "zone of inhibition at 6.25 µg/mL", "setting": "Aspergillus terreus [8]", "value": 10, "unit": "mm"},
      {"measurement": "zone of inhibition at 6.25 µg/mL", "setting": "Aspergillus flavus [9]", "value": 10, "unit": "mm"},
      {"measurement": "zone of inhibition at 12.5 µg/mL", "setting": "Xanthomonas sp. [10]", "value": 22, "unit": "mm"},
      {"measurement": "zone of inhibition at 12.5 µg/mL", "setting": "Aspergillus terreus [11]", "value": 11, "unit": "mm"},
      {"measurement": "zone of inhibition at 6.25 µg/mL", "setting": "Salmonella sp. [12]", "value": 11, "unit": "mm"},
      {"measurement": "zone of inhibition at 6.25 µg/mL", "setting": "Escherichia coli [13]", "value": 12, "unit": "mm"},
      {"measurement": "zone of inhibition at 6.25 µg/mL", "setting": "Aspergillus niger [14]", "value": 10, "unit": "mm"},
      {"measurement": "zone of inhibition at 6.25 µg/mL", "setting": "Penicillium sp. [15]", "value": 12, "unit": "mm"},
      {"measurement": "zone of inhibition at 12.5 µg/mL", "setting": "Escherichia coli [16]", "value": 16, "unit": "mm"}
    ]},
    {"smiles": "Fc1ccc(-c2cc(-c3nc4ccccc4[nH]3)c3ccccc3n2)cc1", "values": [
      {"measurement": "zone of inhibition at 12.5 µg/mL", "setting": "Penicillium sp. [1]", "value": 17, "unit": "mm"},
      {"measurement": "zone of inhibition at 6.25 µg/mL", "setting": "Xanthomonas sp. [2]", "value": 11, "unit": "mm"},
      {"measurement": "zone of inhibition at 12.5 µg/mL", "setting": "Aspergillus flavus [3]", "value": 12, "unit": "mm"},
      {"measurement": "zone of inhibition at 12.5 µg/mL", "setting": "Staphylococcus aureus [4]", "value": 13, "unit": "mm"},
      {"measurement": "zone of inhibition at 12.5 µg/mL", "setting": "Salmonella sp. [5]", "value": 15, "unit": "mm"},
      {"measurement": "zone of inhibition at 12.5 µg/mL", "setting": "Aspergillus niger [6]", "value": 12, "unit": "mm"},
      {"measurement": "zone of inhibition at 6.25 µg/mL", "setting": "Staphylococcus aureus [7]", "value": 12, "unit": "mm"},
      {"measurement": "zone of inhibition at 6.25 µg/mL", "setting": "Aspergillus terreus [8]", "value": 12, "unit": "mm"},
      {"measurement": "zone of inhibition at 6.25 µg/mL", "setting": "Aspergillus flavus [9]", "value": 11, "unit": "mm"},
      {"measurement": "zone of inhibition at 12.5 µg/mL", "setting": "Xanthomonas sp. [10]", "value": 12, "unit": "mm"},
      {"measurement": "zone of inhibition at 12.5 µg/mL", "setting": "Aspergillus terreus [11]", "value": 14, "unit": "mm"},
      {"measurement": "zone of inhibition at 6.25 µg/mL", "setting": "Salmonella sp. [12]", "value": 9, "unit": "mm"},
      {"measurement": "zone of inhibition at 6.25 µg/mL", "setting": "Escherichia coli [13]", "value": 11, "unit": "mm"},
      {"measurement": "zone of inhibition at 6.25 µg/mL", "setting": "Aspergillus niger [14]", "value": 11, "unit": "mm"},
      {"measurement": "zone of inhibition at 6.25 µg/mL", "setting": "Penicillium sp. [15]", "value": 15, "unit": "mm"},
      {"measurement": "zone of inhibition at 12.5 µg/mL", "setting": "Escherichia coli [16]", "value": 16, "unit": "mm"}
    ]},
    {"smiles": "Fc1ccc(-c2cc(-c3nc4ccc(Cl)cc4[nH]3)c3ccccc3n2)cc1", "values": [
      {"measurement": "zone of inhibition at 12.5 µg/mL", "setting": "Penicillium sp. [1]", "value": 12, "unit": "mm"},
      {"measurement": "zone of inhibition at 6.25 µg/mL", "setting": "Xanthomonas sp. [2]", "value": 15, "unit": "mm"},
      {"measurement": "zone of inhibition at 12.5 µg/mL", "setting": "Aspergillus flavus [3]", "value": 16, "unit": "mm"},
      {"measurement": "zone of inhibition at 12.5 µg/mL", "setting": "Staphylococcus aureus [4]", "value": 13, "unit": "mm"},
      {"measurement": "zone of inhibition at 12.5 µg/mL", "setting": "Salmonella sp. [5]", "value": 17, "unit": "mm"},
      {"measurement": "zone of inhibition at 12.5 µg/mL", "setting": "Aspergillus niger [6]", "value": 18, "unit": "mm"},
      {"measurement": "zone of inhibition at 6.25 µg/mL", "setting": "Staphylococcus aureus [7]", "value": 12, "unit": "mm"},
      {"measurement": "zone of inhibition at 6.25 µg/mL", "setting": "Aspergillus terreus [8]", "value": 10, "unit": "mm"},
      {"measurement": "zone of inhibition at 6.25 µg/mL", "setting": "Aspergillus flavus [9]", "value": 11, "unit": "mm"},
      {"measurement": "zone of inhibition at 12.5 µg/mL", "setting": "Xanthomonas sp. [10]", "value": 15, "unit": "mm"},
      {"measurement": "zone of inhibition at 12.5 µg/mL", "setting": "Aspergillus terreus [11]", "value": 16, "unit": "mm"},
      {"measurement": "zone of inhibition at 6.25 µg/mL", "setting": "Salmonella sp. [12]", "value": 9, "unit": "mm"},
      {"measurement": "zone of inhibition at 6.25 µg/mL", "setting": "Aspergillus niger [14]", "value": 15, "unit": "mm"},
      {"measurement": "zone of inhibition at 6.25 µg/mL", "setting": "Penicillium sp. [15]", "value": 12, "unit": "mm"},
      {"measurement": "zone of inhibition at 12.5 µg/mL", "setting": "Escherichia coli [16]", "value": 16, "unit": "mm"}
    ]}
  ]
}
